Assay results as given in ChEMBL document CHEMBL4184148 (Bioorg Med Chem Lett, 2017).

Tests used:
[1] = molecular target: AP2-associated protein kinase 1 (Homo sapiens) (UniProt Q2M2I8); experiment: Binding affinity to human wild-type AAK1 (G25 to L333 residues) expressed in Escherichia coli BL21 at 1 uM by Kinomescan method relative to control
[2] = molecular target: Atypical kinase COQ8A, mitochondrial (Homo sapiens) (UniProt Q8NI60); experiment: Binding affinity to wild-type human […] ADCK3 (M280 to Q647 residues) expressed in Escherichia coli BL21 at 1 uM by Kinomescan method relative to control
[3] = molecular target: Ankyrin repeat and protein kinase domain-containing protein 1 (Homo sapiens) (UniProt Q8NFD2); experiment: Binding affinity to wild-type human partial length ANKK1 (M1 to A305 residues) expressed in HEK293 cells at 1 uM by Kinomescan method relative to control; assay type: cell-based
Outline: (§1)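 Kinome-wide competition binding panel run by an outside provider, with each compound tested at a single concentration. Activity is read against the kinase panel.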

[4] = molecular target: Calcium/calmodulin-dependent protein kinase type II subunit gamma (Homo sapiens) (UniProt Q13555); experiment: Binding affinity to wild-type human partial length CAMK2G (R9 to A303 residues) expressed in Escherichia coli BL21 at 1 uM by Kinomescan method relative to control
[5] = molecular target: Cyclin-dependent kinase 11B (Homo sapiens) (UniProt P21127); experiment: Binding affinity to wild-type human partial length CDC2L1 (P353 to G692 residues) expressed in Escherichia coli BL21 at 1 uM by Kinomescan method relative to control
[6] = molecular target: Cyclin-dependent kinase 7 (Homo sapiens) (UniProt P50613); experiment: Binding affinity to wild-type human full length CDK7 (M1 to L344 residues) expressed in HEK293 cells at 1 uM by Kinomescan method relative to control; assay type: cell-based
Outline: (§2)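 Run as one kinome-wide competition binding panel with each compound at a single fixed concentration. Results were plotted as a kinome-wide selectivity map.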

[7] = molecular target: Serine/threonine-protein kinase Chk2 (Homo sapiens) (UniProt O96017); experiment: Binding affinity to wild-type human partial length CHEK2 (S253 to E574 residues) expressed in Escherichia coli BL21 at 1 uM by Kinomescan method relative to control
[8] = molecular target: Casein kinase I isoform gamma-2 (Homo sapiens) (UniProt P78368); experiment: Binding affinity to wild-type human full length CSNK1G2 (M1 to K415 residues) expressed in Escherichia coli BL21 at 1 uM by Kinomescan method relative to control; outline: as §2
[9] = molecular target: Ephrin type-B receptor 3 (Homo sapiens) (UniProt P54753); experiment: Binding affinity to wild-type human partial length EPHB3 (Q599 to T928 residues) expressed in Escherichia coli BL21 at 1 uM by Kinomescan method relative to control
[10] = molecular target: Mitogen-activated protein kinase 7 (Homo sapiens) (UniProt Q13164); experiment: Binding affinity to wild-type human partial length ERK5 (M1 to A409 residues) expressed in Escherichia coli BL21 at 1 uM by Kinomescan method relative to control
[11] = molecular target: Fibroblast growth factor receptor 3 (Homo sapiens) (UniProt P22607); experiment: Binding affinity to wild-type human partial length FGFR3 (R442 to S771 residues) expressed in Escherichia coli BL21 at 1 uM by Kinomescan method relative to control
Sequence of Fibroblast growth factor receptor 3 (Homo sapiens) (P22607 23-806 limits assumed): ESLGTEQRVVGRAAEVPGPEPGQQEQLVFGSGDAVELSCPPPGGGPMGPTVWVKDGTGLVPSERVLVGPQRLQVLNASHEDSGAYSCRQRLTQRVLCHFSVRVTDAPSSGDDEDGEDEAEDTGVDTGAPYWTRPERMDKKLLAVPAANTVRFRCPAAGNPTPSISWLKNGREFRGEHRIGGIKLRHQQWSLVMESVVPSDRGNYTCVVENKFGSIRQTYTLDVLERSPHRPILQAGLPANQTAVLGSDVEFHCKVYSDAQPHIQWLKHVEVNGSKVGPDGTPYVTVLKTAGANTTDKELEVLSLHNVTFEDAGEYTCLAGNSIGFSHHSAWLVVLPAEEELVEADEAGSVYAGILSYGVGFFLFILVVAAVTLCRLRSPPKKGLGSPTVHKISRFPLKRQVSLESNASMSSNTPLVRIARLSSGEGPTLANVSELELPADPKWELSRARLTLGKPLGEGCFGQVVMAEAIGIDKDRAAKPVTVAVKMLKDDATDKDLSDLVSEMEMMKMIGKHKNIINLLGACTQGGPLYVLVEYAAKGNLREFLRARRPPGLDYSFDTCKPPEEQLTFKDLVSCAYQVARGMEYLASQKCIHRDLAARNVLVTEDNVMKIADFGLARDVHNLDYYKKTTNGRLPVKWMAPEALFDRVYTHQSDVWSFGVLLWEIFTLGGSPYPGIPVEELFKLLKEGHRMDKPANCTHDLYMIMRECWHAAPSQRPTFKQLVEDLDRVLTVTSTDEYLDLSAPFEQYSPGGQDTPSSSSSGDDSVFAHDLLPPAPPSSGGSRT

[12] = molecular target: Mitogen-activated protein kinase kinase kinase 3 (Homo sapiens) (UniProt Q99759); experiment: Binding affinity to wild-type human partial length MAP3K3 (E320 to Y626 residues) expressed in HEK293 cells at 1 uM by Kinomescan method relative to control; assay type: cell-based
[13] = molecular target: Serine/threonine-protein kinase MARK1 (Homo sapiens) (UniProt Q9P0L2); experiment: Binding affinity to wild-type human partial length MARK1 (Q30 to T341 residues) expressed in Escherichia coli BL21 at 1 uM by Kinomescan method relative to control
Sequence of Serine/threonine-protein kinase MARK1 (Homo sapiens) (Q9P0L2 whole entry, looked up, the tested form may be a part): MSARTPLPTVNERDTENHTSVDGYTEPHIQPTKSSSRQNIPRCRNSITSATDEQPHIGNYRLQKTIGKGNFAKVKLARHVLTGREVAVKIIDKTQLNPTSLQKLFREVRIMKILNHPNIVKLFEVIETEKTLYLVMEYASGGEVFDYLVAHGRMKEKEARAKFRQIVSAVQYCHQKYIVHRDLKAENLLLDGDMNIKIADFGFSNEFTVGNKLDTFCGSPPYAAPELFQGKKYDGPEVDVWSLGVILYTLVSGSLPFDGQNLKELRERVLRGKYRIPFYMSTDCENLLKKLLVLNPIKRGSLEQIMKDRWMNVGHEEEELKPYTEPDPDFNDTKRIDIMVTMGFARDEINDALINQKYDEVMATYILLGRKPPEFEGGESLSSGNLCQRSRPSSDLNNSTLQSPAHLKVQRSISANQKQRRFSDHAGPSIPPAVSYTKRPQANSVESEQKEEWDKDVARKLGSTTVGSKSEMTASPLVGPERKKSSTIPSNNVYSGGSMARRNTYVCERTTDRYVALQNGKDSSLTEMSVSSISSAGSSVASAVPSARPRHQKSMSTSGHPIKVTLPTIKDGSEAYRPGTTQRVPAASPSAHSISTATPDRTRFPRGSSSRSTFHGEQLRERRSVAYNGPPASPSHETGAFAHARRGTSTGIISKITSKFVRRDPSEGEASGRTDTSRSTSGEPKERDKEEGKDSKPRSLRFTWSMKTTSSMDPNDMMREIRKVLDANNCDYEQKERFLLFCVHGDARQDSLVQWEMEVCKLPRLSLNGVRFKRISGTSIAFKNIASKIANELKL

[14] = molecular target: Dual specificity mitogen-activated protein kinase kinase 4 (Homo sapiens) (UniProt P45985); experiment: Binding affinity to wild-type human partial length MEK4 (S84 to D399 residues) expressed in HEK293 cells at 1 uM by Kinomescan method relative to control; assay type: cell-based
[15] = molecular target: MAP kinase-interacting serine/threonine-protein kinase 2 (Homo sapiens) (UniProt Q9HBH9); experiment: Binding affinity to wild-type human partial length MKNK2 (G63 to S388 residues) expressed in HEK293 cells at 1 uM by Kinomescan method relative to control; assay type: cell-based
[16] = molecular target: Myosin light chain kinase family member 4 (Homo sapiens) (UniProt Q86YV6); experiment: Binding affinity to wild-type human partial length MYLK4 (V79 to S380 residues) expressed in Escherichia coli BL21 at 1 uM by Kinomescan method relative to control
Sequence of Myosin light chain kinase family member 4 (Homo sapiens) (Q86YV6 whole entry, the tested form may be a part): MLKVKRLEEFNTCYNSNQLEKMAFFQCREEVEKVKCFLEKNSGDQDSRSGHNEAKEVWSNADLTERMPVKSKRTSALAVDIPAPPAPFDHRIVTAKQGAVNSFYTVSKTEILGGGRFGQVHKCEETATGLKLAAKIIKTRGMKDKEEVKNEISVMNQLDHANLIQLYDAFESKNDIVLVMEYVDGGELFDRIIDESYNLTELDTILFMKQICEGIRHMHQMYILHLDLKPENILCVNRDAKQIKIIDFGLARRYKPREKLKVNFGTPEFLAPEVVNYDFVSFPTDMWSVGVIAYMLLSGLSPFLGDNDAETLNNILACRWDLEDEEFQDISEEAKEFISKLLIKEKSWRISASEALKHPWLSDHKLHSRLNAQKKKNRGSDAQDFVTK

[17] = molecular target: Serine/threonine-protein kinase Nek5 (Homo sapiens) (UniProt Q6P3R8); experiment: Binding affinity to wild-type human partial length NEK5 (M1 to M279 residues) expressed in Escherichia coli BL21 at 1 uM by Kinomescan method relative to control
[18] = molecular target: Serine/threonine-protein kinase Nek9 (Homo sapiens) (UniProt Q8TD19); experiment: Binding affinity to wild-type human partial length NEK9 (P32 to R328 residues) expressed in Escherichia coli BL21 at 1 uM by Kinomescan method relative to control
Sequence of Serine/threonine-protein kinase Nek9 (Homo sapiens) (Q8TD19 whole entry, the tested form may be a part): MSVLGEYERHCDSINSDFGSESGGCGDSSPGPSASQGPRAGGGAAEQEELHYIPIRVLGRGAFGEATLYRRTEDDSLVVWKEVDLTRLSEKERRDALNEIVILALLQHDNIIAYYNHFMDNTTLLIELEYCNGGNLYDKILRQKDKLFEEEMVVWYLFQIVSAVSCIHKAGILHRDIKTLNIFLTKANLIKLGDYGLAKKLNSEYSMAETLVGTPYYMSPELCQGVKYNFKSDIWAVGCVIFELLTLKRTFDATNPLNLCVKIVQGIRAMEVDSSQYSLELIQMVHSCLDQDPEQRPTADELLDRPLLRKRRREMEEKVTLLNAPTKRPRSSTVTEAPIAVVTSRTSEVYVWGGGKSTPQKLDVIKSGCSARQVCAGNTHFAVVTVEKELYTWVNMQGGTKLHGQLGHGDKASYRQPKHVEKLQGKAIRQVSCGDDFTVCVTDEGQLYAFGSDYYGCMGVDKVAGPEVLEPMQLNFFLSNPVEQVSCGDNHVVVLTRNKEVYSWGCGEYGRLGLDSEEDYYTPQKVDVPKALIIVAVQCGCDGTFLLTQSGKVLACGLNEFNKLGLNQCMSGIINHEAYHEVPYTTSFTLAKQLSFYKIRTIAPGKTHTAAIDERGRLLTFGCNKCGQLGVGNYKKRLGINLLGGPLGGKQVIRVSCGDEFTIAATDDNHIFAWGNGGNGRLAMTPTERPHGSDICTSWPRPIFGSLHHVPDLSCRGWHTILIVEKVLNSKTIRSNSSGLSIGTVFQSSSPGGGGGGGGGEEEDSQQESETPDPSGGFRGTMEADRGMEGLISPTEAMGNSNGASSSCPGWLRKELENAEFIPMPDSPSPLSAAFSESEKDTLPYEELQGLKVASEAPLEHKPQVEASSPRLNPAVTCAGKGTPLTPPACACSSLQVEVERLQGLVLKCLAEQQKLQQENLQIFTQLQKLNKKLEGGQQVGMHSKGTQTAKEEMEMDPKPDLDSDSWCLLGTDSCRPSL

[19] = molecular target: Mitogen-activated protein kinase 14 (Homo sapiens) (UniProt Q16539); experiment: Binding affinity to wild-type human full length p38-alpha (M1 to S360 residues) expressed in Escherichia coli BL21 at 1 uM by Kinomescan method relative to control; outline: as §1
[20] = molecular target: Calcium-dependent protein kinase 1 (Plasmodium falciparum) (UniProt P62344); experiment: Binding affinity to wild-type Plasmodium falciparum full length CDPK1 (M1 to S524 residues) expressed in HEK293 cells at 1 uM by Kinomescan method relative to control; assay type: cell-based
Sequence of Calcium-dependent protein kinase 1 (Plasmodium falciparum) (P62344 2-524 limits assumed): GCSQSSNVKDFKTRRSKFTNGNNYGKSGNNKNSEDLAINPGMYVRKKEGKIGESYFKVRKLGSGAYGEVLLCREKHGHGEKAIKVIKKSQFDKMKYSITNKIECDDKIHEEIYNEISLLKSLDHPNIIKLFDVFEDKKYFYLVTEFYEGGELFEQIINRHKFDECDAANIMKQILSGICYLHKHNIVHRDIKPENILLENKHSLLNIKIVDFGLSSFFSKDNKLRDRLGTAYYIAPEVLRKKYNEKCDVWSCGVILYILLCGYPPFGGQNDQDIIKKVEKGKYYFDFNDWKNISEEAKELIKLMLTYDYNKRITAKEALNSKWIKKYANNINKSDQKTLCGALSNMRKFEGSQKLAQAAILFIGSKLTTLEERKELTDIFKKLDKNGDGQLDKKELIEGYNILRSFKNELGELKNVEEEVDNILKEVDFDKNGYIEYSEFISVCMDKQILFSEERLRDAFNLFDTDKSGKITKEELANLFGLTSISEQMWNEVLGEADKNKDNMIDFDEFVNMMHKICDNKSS

[21] = molecular target: Cyclin-dependent kinase 2 homolog (Plasmodium falciparum (isolate 3D7)) (UniProt P61075); experiment: Binding affinity to wild-type Plasmodium falciparum full length PK5 (M1 to N288 residues) expressed in HEK293 cells at 1 uM by Kinomescan method relative to control; assay type: cell-based
Sequence of Cyclin-dependent kinase 2 homolog (Plasmodium falciparum (isolate 3D7)) (P61075 whole entry, the tested form may be a part): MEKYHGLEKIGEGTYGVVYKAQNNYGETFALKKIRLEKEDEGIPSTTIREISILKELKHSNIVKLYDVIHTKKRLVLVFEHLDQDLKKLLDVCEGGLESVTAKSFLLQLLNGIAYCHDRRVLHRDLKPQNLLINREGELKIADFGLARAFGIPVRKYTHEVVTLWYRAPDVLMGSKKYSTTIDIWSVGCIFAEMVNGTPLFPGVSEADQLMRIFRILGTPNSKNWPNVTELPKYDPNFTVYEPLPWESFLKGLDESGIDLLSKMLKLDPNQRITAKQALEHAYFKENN

[22] = molecular target: Phosphatidylinositol 4-phosphate 3-kinase C2 domain-containing subunit beta (Homo sapiens) (UniProt O00750); experiment: Binding affinity to wild-type human partial length PIK3C2B (M1 to L1634 residues) expressed in HEK293 cells at 1 uM by Kinomescan method relative to control; assay type: cell-based
[23] = molecular target: Phosphatidylinositol 4-kinase beta (Homo sapiens) (UniProt Q9UBF8); experiment: Binding affinity to wild-type human full length PIK4CB (M1 to M828 residues) expressed in HEK293 cells at 1 uM by Kinomescan method relative to control; assay type: cell-based; outline: as §1
[24] = molecular target: Serine/threonine-protein kinase PLK2 (Homo sapiens) (UniProt Q9NYY3); experiment: Binding affinity to wild-type human partial length PLK2 (H58 to F354 residues) expressed in HEK293 cells at 1 uM by Kinomescan method relative to control; assay type: cell-based
[25] = molecular target: Serine/threonine-protein kinase D2 (Homo sapiens) (UniProt Q9BZL6); experiment: Binding affinity to wild-type human partial length PRKD2 (A519 to E838 residues) expressed in Escherichia coli BL21 at 1 uM by Kinomescan method relative to control

Sequence of AP2-associated protein kinase 1 (Homo sapiens) (Q2M2I8 whole entry, looked up, the tested form may be a part): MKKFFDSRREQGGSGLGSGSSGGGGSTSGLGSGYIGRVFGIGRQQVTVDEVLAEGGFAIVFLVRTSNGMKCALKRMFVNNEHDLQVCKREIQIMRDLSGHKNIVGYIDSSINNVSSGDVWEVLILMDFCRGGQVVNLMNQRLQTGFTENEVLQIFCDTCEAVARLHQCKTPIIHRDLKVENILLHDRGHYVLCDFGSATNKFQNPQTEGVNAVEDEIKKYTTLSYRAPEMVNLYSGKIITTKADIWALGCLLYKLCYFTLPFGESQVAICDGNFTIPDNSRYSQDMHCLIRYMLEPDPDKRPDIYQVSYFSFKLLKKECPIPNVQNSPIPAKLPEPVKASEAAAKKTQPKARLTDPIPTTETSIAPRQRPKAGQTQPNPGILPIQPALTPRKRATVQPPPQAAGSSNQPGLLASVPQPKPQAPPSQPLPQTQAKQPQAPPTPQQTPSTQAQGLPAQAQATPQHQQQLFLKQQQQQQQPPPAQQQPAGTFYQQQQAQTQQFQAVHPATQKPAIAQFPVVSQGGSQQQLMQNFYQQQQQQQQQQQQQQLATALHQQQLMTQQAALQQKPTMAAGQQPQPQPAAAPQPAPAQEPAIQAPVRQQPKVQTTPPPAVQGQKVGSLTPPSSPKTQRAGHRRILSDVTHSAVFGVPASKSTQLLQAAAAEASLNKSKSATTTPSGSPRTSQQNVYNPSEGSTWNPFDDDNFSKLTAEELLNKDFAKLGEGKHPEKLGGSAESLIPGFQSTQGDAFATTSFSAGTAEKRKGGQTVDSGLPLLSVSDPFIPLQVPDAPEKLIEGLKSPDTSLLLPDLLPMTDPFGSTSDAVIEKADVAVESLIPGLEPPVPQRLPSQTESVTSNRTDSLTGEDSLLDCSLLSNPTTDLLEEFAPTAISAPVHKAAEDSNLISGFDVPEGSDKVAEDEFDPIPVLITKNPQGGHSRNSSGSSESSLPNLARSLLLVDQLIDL

Compound | Activity [1] [%] | Activity [2] [%] | Activity [3] [%] | Activity [4] [%] | Activity [5] [%] | Activity [6] [%] | Activity [7] [%] | Activity [8] [%] | Activity [9] [%] | Activity [10] [%] | Activity [11] [%] | Activity [12] [%] | Activity [13] [%] | Activity [14] [%] | Activity [15] [%] | Activity [16] [%] | Activity [17] [%] | Activity [18] [%] | Activity [19] [%] | Activity [20] [%] | other results
CCC(=O)Nc1ccc(C(=O)Nc2ccc(Nc3ncc4c(n3)N(C)c3ccc(C)cc3C(=O)N4C)cc2)cc1 | 100 | 96 | 60 | 97 | 100 | 66 | 95 | 86 | 88 | 97 | 89 | 63 | 85 | 88 | 84 | 100 | 86 | 100 | 100 | 74 | Activity [21]: 94%; Activity [22]: 79%; Activity [23]: 88%; Activity [24]: 74%; Activity [25]: 98%
C=CC(=O)Nc1ccc(C(=O)Nc2ccc(Nc3ncc4c(n3)N(C)c3ccc(C)cc3C(=O)N4C)cc2)cc1 | 99 | 99 | 92 | 100 | 97 | 80 | 97 | 97 | 89 | 86 | 73 | 86 | 84 | 100 | 66 | 100 | 100 | 97 | 100 | 100 | Activity [21]: 96%; Activity [22]: 98%; Activity [23]: 80%; Activity [24]: 90%; Activity [25]: 98%
